# Experimental data taken from ChEMBL document CHEMBL1123217, “Molecular design toward biologically significant compounds based on platelet activating factor: a highly selective agonist as a potential antihypertensive agent” (1986).
# What was measured:
# Rattus norvegicus [1] = experiment: Antihypertensive activity using C16-PAF in rat at a doses ranging from 1-10 nmol/kg iv; type: functional
# Summary of the method: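 Male Wistar rats (350-430 g, 3-6 per group) under sodium pentobarbital anesthesia (60 mg/kg). Arterial pressure was recorded through a femoral artery catheter. Doses were given iv through a vena cava catheter once readings were stable. Pressure and heart rate were followed every 5 min for 40 min. Falls were expressed relative to C16-PAF given at 1-10 nmol/kg iv.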
# Rattus norvegicus [2] = experiment: Hypotensive activity in spontaneously hypertensive rat expressed as decrease in systolic BP at 0.1 mg/kg, po; type: functional
# Summary of the method: (§1)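 Male SHR aged 18-20 weeks, fasted 24 h with free access to water, dosed orally. Systolic pressure was measured indirectly by tail cuff, with heart rate recorded at the same time. The fall in mmHg was read 3 h after dosing, with 4-5 animals per dose, reported as mean ±.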
# Oryctolagus cuniculus = organism: Oryctolagus cuniculus; experiment: Relative activity against platelet aggregation in [14C]5-HT preloaded rabbit platelet for 2 mins; type: functional
# Summary of the method: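 Rabbit platelets preloaded with [14C]serotonin were incubated with a range of analogue amounts for 2 min at 20 °C, and [14C]serotonin release was measured. Activity was expressed relative to the ED50 of C16-PAF.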
# [3] = Ratio of antihypertension to platelet activation
# Rattus norvegicus [4] = experiment: Hypotensive activity in spontaneously hypertensive rat expressed as decrease in systolic BP at 1 mg/kg, po; type: functional; summary of the method: as §1
# Rattus norvegicus [5] = experiment: Hypotensive activity in spontaneously hypertensive rat expressed as decrease in systolic BP at 3 mg/kg, po; type: functional
# Summary of the method: (§2)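 Male SHR (18-20 weeks old), food withdrawn 24 h beforehand with free access to water; compound given orally; systolic blood pressure in the tail artery read indirectly by tail-cuff, heart rate recorded simultaneously; decrease in systolic pressure (mmHg) taken 3 h after dosing; n = 4-5 animals per dose.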
# Rattus norvegicus [6] = experiment: Hypotensive activity in spontaneously hypertensive rat expressed as decrease in systolic BP at 0.3mg/kg, po; type: functional; summary of the method: as §2
# Rattus norvegicus [7] = experiment: Hypotensive activity in spontaneously hypertensive rat expressed as decrease in systolic BP at 25 mg/kg, po; type: functional; summary of the method: as §2
SMILES,Relative activity (Rattus norvegicus [1]),Relative activity (Oryctolagus cuniculus),Ratio [3],other results
CCCCCCCCCCCCCCCCOCC(C)(COP(=O)([O-])OCC[N+](C)(C)C)OC(C)=O (stereo unspecified),0.0001,–,–,–
CCCCCCCCCCCCCCCCOC(C)C(COP(=O)([O-])OCC[N+](C)(C)C)OC(C)=O (stereo in doubt; 2),0.059,0.0087,6.78,Decrease (Rattus norvegicus [2]): 35 mmHg; Decrease (Rattus norvegicus [4]): 69 mmHg
CCCCCCCCCCCCCCCCOCC(OC(C)=O)C(C)OP(=O)([O-])OCC[N+](C)(C)C (stereo in doubt; 6),0.0014,0.00089,1.57,–
"CCCCCCCCCCCCCCCCOC(C)C(COP(=O)([O-])OCC[N+](C)(C)C)OC(C)=O (single isomer, unassigned; enantiomer 2)",0.0002,–,–,–
CCCCCCCCCCCCCCCCOC(C)C(COP(=O)([O-])OCC[N+](C)(C)C)OC(C)=O (stereo in doubt; 3),0.00033,–,–,–
"CCCCCCCCCCCCCCCCOC(C)C(COP(=O)([O-])OCC[N+](C)(C)C)OC(C)=O (single isomer, unassigned; enantiomer 3)",0.0001,0.00056,0.18,–
CCCCCCCCCCCCCCCCOCC(OC(C)=O)C(C)OP(=O)([O-])OCC[N+](C)(C)C (stereo in doubt),0.0002,–,–,–
CCCCCCCCCCCCCCCCOCC(OC(C)=O)C(C)OP(=O)([O-])OCC[N+](C)(C)C (stereo in doubt; 5),0.002,–,3.64,–
"CCCCCCCCCCCCCCCCOCC(OC(C)=O)C(C)OP(=O)([O-])OCC[N+](C)(C)C (single isomer, unassigned)",0.001,0.00055,1.82,–
CCCCCCCCCCCCCCCCOCC(COP(=O)([O-])OCC[N+](C)(C)C)OC(C)=O (stereo unspecified) [PLATELET ACTIVATING FACTOR],1,1,1,Decrease (Rattus norvegicus [5]): 5 mmHg; Decrease (Rattus norvegicus [6]): 4 mmHg; Decrease (Rattus norvegicus [7]): 53 mmHg
